This is a sample that favours compounds with a hit; in the whole collection about 2.3% have one here.
TRPC6 inhibitor: blocks the mouse TRPC6 cation channel; Q61143; HEK293-TRPC6, membrane potential dye, ACh-evoked depolarization; hits give low values; B-score at 10 µM; hit rate 1.1% among 310,000; AID 2553;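 active = B-score under library mean minus 3 SD, initial fluorescence not abnormally high, positive integrated signal ratio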;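 also: B-score derived from integrated fluorescence ratio over the kinetic read; more negative B-score means stronger inhibition of depolarization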
TRPC6 act: mouse TRPC6 channel activation; HEK293-TRPC6 membrane potential dye fluorescence; hits give high values; B-score at 10 µM; hit rate 0.13% among 310,000;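 active = B-score of the integrated fluorescence ratio above library mean plus 3 SD, and starting fluorescence ratio within library mean plus 5 SD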;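 also: higher score means more depolarization so channel activation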
TRPC4 inh: blocks the mouse TRPC4 cation channel; AID 2247; B-score at 10 µM; HEK293 TRPC4beta/mu-opioid, DAMGO-evoked Fluo4 calcium flux; hits give low values; hit rate 0.39% among 300,000; Q9QUQ5;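 active = B-score over 3 SD under the library average, no early fluorescence shift, positive overall ratio signal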
Target sequence (Q9QUQ5 whole entry, looked up): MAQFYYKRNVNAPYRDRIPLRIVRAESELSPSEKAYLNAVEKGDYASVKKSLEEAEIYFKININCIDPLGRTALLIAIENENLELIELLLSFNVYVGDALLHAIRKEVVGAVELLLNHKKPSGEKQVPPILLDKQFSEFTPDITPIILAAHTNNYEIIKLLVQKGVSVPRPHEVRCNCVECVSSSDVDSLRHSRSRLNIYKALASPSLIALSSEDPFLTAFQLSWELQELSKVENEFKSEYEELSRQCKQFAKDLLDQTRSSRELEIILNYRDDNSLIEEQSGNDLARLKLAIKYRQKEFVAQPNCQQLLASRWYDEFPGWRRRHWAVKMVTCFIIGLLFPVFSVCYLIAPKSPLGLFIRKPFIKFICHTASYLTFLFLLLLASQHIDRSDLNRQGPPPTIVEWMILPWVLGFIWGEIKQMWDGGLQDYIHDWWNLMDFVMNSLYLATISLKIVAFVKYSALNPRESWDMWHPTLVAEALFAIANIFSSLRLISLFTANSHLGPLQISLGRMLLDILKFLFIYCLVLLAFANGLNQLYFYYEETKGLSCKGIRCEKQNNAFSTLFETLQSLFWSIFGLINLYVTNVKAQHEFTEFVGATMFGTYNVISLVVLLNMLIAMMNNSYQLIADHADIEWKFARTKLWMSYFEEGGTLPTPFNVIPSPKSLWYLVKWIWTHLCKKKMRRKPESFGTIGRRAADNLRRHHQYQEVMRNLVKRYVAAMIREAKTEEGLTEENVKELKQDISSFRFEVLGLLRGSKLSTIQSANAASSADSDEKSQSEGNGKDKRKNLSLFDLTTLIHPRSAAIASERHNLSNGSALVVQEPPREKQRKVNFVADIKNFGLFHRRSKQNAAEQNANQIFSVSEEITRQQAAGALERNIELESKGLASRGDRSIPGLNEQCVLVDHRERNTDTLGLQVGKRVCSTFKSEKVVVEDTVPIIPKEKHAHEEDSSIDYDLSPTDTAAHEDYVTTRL
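Assay system: HEK293 cells with stable TRPC4beta plus mu-opioid receptor expression. Dosing: single dose. Measured by: Fluo4 Ca2+ flux fluorescence. Also added: DAMGO in two steps, submaximal then maximal. Read-out: B score from integrated Fluo4 fluorescence ratio.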
TRPC4 agonist: activators of mouse TRPC4 channel; Q9QUQ5; HEK293 TRPC4beta/mu-opioid, Fluo4 calcium fluorescence; hits give high values; B-score at 10 µM; hit rate 0.49% among 310,000;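 active = B-score above 5 SD of library B-scores, and initial fluorescence ratio not above library mean plus 5 SD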;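 also: positive B-score marks a calcium rise read as TRPC4 activation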
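Assay system – TRPC4beta and mu-opioid receptor HEK293 stable cells · Measured by – Fluo4 fluorescence, kinetic · Schedule – dye loading 45 min room temperature, 110 s kinetic read · Read-out – B-scored integrated calcium fluorescence ratio · Controls – buffer and maximal DAMGO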
TRPC4 potent: TRPC4 (mouse) allosteric potentiation; Q9QUQ5; HEK293 TRPC4beta/mu-opioid, DAMGO EC20, Fluo-4 Ca2+ flux; hits give high values; B-score at 10 µM; hit rate 0.42% among 310,000;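 active = B-score of calcium response area above 5 SD of library B-scores, with initial fluorescence ratio within 5 SD of library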
TRPC4 spec 2: second check of whether TRPC6 inhibitors also affect mouse TRPC4; hit rate 42% among 920; shares compounds with TRPC6 inhibitor; inhibition, % at 10 µM; HEK293 TRPC4/MOR, membrane potential dye fluorescence; channel activated by saturating DAMGO dose;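 active = compounds whose fluorescence signal differed from control wells by over 3 SD, either direction, in both duplicate plates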
TRPC4 spec: tests whether TRPC6 inhibitors also affect mouse TRPC4; shares compounds with TRPC6 inhibitor; HEK293 TRPC4/mu-opioid, membrane potential fluorescence; activity change, negative = inhibition, % at 10 µM; hit rate 61% among 920;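 active = rise or fall in signal beyond 3 SD of buffer-only wells in both replicate plates, either sign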;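 also: integrated kinetic ratio of fluorescence range over baseline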
HEK293 MPD ctr 2-1: second check of TRPC6 inhibitor effects in parental HEK293 cells; shares compounds with TRPC6 inhibitor; parental HEK293 membrane potential dye fluorescence; maximal acetylcholine challenge after compound addition; signal change vs control, % at 10 µM; hit rate 31% among 920;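 active = membrane potential signal moving either way by over 3 SD of the maximum-effect control, in both duplicate plates, meaning non-specific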
HEK293 MPD ctr-1: checks TRPC6 inhibitor effects in parental HEK293 cells; hit rate 60% among 920; membrane potential signal change, % at 10 µM; shares compounds with TRPC6 inhibitor; parental HEK293 membrane potential dye fluorescence; AID 2780;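 active = membrane potential signal shifting up or down by more than 3 SD of buffer-only wells, on both duplicate plates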
HEK293 MPD ctr-2: counter-screen for TRPC6 modulators: effect in parental HEK293 cells; shares compounds with TRPC6 inhibitor; AID 488924; membrane potential signal change, % at 10 µM; membrane potential dye fluorescence; hit rate 51% among 2,400;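 active = membrane potential signal moves up or down beyond 5 SD from buffer-only wells, on both duplicate plates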
HEK293 MPD ctr 2-2: second check of TRPC6 modulator effects in parental HEK293 cells; shares compounds with TRPC6 inhibitor; membrane potential dye fluorescence; after compound, maximal acetylcholine stimulation; inhibition, % at 10 µM; hit rate 14% among 2,400; AID 488926;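 active = membrane potential signal drops by more than 5 SD from the mean control signal, in both duplicate plates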
TRPC4/MOR mod: tests whether TRPC6 modulators also affect mouse TRPC4; shares compounds with TRPC6 inhibitor; HEK293 TRPC4/mu-opioid, membrane potential fluorescence; percent change from control (negative = decrease, positive = increase), % at 10 µM; hit rate 69% among 2,400; AID 488927;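 active = membrane potential signal moved up or down beyond 5 SD of buffer control wells, in both duplicate plates, actives on both sides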
TRPC4 ctr inh 2: second check of whether TRPC6 modulators also affect mouse TRPC4; shares compounds with TRPC6 inhibitor; HEK293 TRPC4/mu-opioid, membrane potential dye fluorescence; stimulated with maximal-effect DAMGO; inhibition, % at 10 µM; hit rate 55% among 2,400;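 active = drop in membrane potential signal beyond 5 SD of the control wells in both duplicate plates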;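 also: TRPC4 counter screen for TRPC6 hits run under conditions tuned for TRPC6 not TRPC4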
TRPC6 block conf: mouse TRPC6 inhibitor confirmation; shares compounds with TRPC6 inhibitor; inhibition, % at 10 µM; AID 488960; hit rate 43% among 3,300; HEK293-TRPC6, membrane potential dye, ACh-evoked depolarization;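 active = fluorescence ratio falls more than 5 SD below the full-stimulation control mean, in both duplicate runs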;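 also: integrated fluorescence ratio of peak minus minimum over baseline after agonist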
TRPC6 act conf: mouse TRPC6 activator confirmation; shares compounds with TRPC6 inhibitor; HEK293-TRPC6 membrane potential dye fluorescence, FDSS; activation, % at 10 µM; hit rate 11% among 2,800; AID 488961;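 active = ratio signal rise beyond 5 SD above unstimulated control wells' mean, seen in both duplicate runs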
A number is an active result; - = inactive; . = not tested or not shown; + = active, no number.

SMILES | TRPC6 inhibitor | TRPC6 act | TRPC4 inh | TRPC4 agonist | TRPC4 potent | HEK293 MPD ctr-2 | HEK293 MPD ctr 2-2 | TRPC4/MOR mod | TRPC4 ctr inh 2 | TRPC6 block conf | TRPC6 act conf | others
CCCCCc1nc2sc3c(c2c(=O)n1NC(=O)c1ccc([N+](=O)[O-])cc1)CC(C)(C)OC3 | -5.7 | - | - | - | - | - | - | - | 64% | 56% | -
Cc1cccc(N(C)C(=O)CCS(=O)(=O)c2cc3c(cc2Cl)NC(=O)CO3)c1 | - | - | - | - | - | . | . | . | . | . | .
CCN1CCN(c2cc(C)c3cc(NC(=O)c4ccc(Br)o4)ccc3n2)CC1 | -5.5 | - | -6 | - | - | - | - | -12% | 42% | - | -
CC(C)c1cc(-c2n[nH]c(=S)n2Cc2ccccc2)cs1 | -16 | - | - | - | - | - | - | 8.5% | - | - | -
Cc1ccc(-c2nn(-c3ccccc3)cc2CNCc2ccccc2)cc1 | - | - | - | - | - | . | . | . | . | . | .
CN(CC(=O)Nc1cccc2ccccc12)C(=O)/C=C/c1cccs1 | - | - | - | - | - | . | . | . | . | . | .
CCOC(=O)c1c(NCCN(C)C)c2ccccc2[nH]c1=O | - | - | - | - | - | . | . | . | . | . | .
CCCCCOc1ccc(/C(C)=N/NC2=NCCN2)cc1 | - | - | - | - | - | . | . | . | . | . | .
CC1CCCN(C(C(=O)NC2CCCCC2)c2cc3c(cc2[N+](=O)[O-])OCO3)C1 (stereo not given) | - | - | - | - | - | . | . | . | . | . | .
O=C(NNc1ccc(C(F)(F)F)cc1[N+](=O)[O-])c1ccc(NS(=O)(=O)c2ccc(F)cc2)cc1 | -5.4 | - | - | - | - | -112% | - | -26% | 62% | 64% | -
Clc1ccc(CN2CCc3c([nH]c4ccccc34)C2)cc1Cl | - | - | - | - | - | . | . | . | . | . | .
CCn1c2ccc(F)cc2c2nnc(SCCN3CCCCC3)nc21 | -5.8 | - | - | - | - | -78% | - | 36% | 80% | - | -
CN1CCN(S(=O)(=O)c2ccc(NC(=O)c3cccc(S(=O)(=O)N4CCCC4)c3)cc2)CC1 | -5.46 | - | - | - | - | - | - | - | - | - | -
Clc1ccc(Cl)c(OCCCCN2CCNCC2)c1 | -8.7 | - | - | - | 24 | . | . | . | . | - | - | TRPC4 spec 2=57%;TRPC4 spec=-0.3%;HEK293 MPD ctr 2-1=-;HEK293 MPD ctr-1=3.5%
O=C(CN(c1ccccc1Cl)S(=O)(=O)c1ccccc1)NCc1ccccc1 | - | - | - | - | - | . | . | . | . | . | .
CCOC(=O)C1CCN(CC(O)COc2ccc(C(C)(C)CC)cc2)CC1 (stereo not given) | - | - | - | - | - | . | . | . | . | . | .
Cc1ccc2c(c1)c1c3n2CCN=C3CCC1 | -5.01 | - | - | - | - | -171.0% | - | -27.5% | 49.0% | - | -
Cc1ccc(N/C(N)=N/c2nc3c(c(=O)[nH]2)CCCC3)c(C)c1 | - | - | - | - | - | . | . | . | . | . | .
Cc1ccc(NC(=O)C(NC2CCCC2)c2ccccc2)cc1Cl (stereo not given) | - | - | - | - | - | . | . | . | . | . | .
CC(=O)N(Cc1ccc(F)cc1)C1=C(NCCc2ccccc2)C(=O)c2ccccc2C1=O | -11 | - | - | - | - | . | . | . | . | - | - | TRPC4 spec 2=-;TRPC4 spec=-11%;HEK293 MPD ctr 2-1=-;HEK293 MPD ctr-1=-182%
CN(C)c1ccc(NC(=O)CN2CCN(S(=O)(=O)c3cc(Cl)ccc3Cl)CC2)cc1 | - | - | - | - | - | . | . | . | . | . | .
CCOc1cccc(-c2c(C(=O)N/N=C/c3ccc(Br)cc3)nnn2-c2nonc2N)c1 | - | - | - | - | - | . | . | . | . | . | .
O=C(NCCS(=O)(=O)c1ccc(Br)cc1)c1c(F)cccc1F | - | - | - | - | - | . | . | . | . | . | .
O=c1cc(-c2ccc(Cl)c(Cl)c2)[nH][nH]1 | -5.14 | - | - | - | - | - | - | - | - | - | -
Nc1c(C(=O)c2ccccc2)sc2nsc(SCCN3CCCC3)c12 | - | 65.2 | - | 86 | - | + | - | 272.5% | 35.5% | - | 513.0%
SMILES | TRPC6 inhibitor | TRPC6 act | TRPC4 inh | TRPC4 agonist | TRPC4 potent | HEK293 MPD ctr-2 | HEK293 MPD ctr 2-2 | TRPC4/MOR mod | TRPC4 ctr inh 2 | TRPC6 block conf | TRPC6 act conf | others
Cc1ccc(S(=O)(=O)Nc2nc3ccccc3nc2NCC2CCCO2)c(C)c1 (stereo not given) | - | 14 | - | - | - | - | - | - | - | - | -
Cc1ccc(OCCCCNC2CCCC(C)C2C)c(C)c1 (stereo not given) | -5.69 | 13 | - | - | - | 348.5% | - | 102.0% | 51.0% | - | 119.0%
Cc1ccc(OCC(COCc2ccccc2)NC(C)C)cc1 (stereo not given) | -9.34 | - | -6 | - | - | . | . | . | . | 100.6% | . | TRPC4 spec 2=41.5%;TRPC4 spec=37.6%;HEK293 MPD ctr 2-1=-;HEK293 MPD ctr-1=14.1%
COc1cccc2c3c(c(C)nc12)CC(C)O3 (stereo not given) | -6.2 | - | - | - | - | -146% | - | -18% | 41% | - | -
COc1ccc(C(=O)N/C(=C\c2cn(C)c3ccccc23)C(=O)OCCN(C)C)cc1 | -6.08 | - | - | - | - | - | - | - | 53.0% | 45.0% | -
COc1cccc(C(c2nnnn2CCc2ccccc2)N2CCN(c3ccccc3)CC2)c1OC (stereo not given) | - | - | - | - | - | . | . | . | . | . | .
Cc1cc(N2C(=O)NC(=O)CC2C)c(C)cc1C(C)C (stereo not given) | -5.1 | - | - | - | - | - | - | - | - | - | -
O=C1CNC(=S)N1Cc1cccc(Cl)c1 | -6.95 | - | - | - | - | . | . | . | . | - | - | TRPC4 spec 2=-;TRPC4 spec=-12.1%;HEK293 MPD ctr 2-1=-;HEK293 MPD ctr-1=-
CSc1nsc(SCC(=O)Nc2ccccc2)n1 | - | - | - | - | - | . | . | . | . | . | .
COc1ccccc1CCC(=O)Nc1cccc(S(=O)(=O)N2CCCC2)c1 | - | - | - | - | - | . | . | . | . | . | .
